Assay results of several laboratories.
Protocols differ between the studies behind these lines.
Cell line: A549

SMILES | read-out | method | time | IC50 [µM]
Cc1ccc(-c2nn(-c3ccc(S(C)(=O)=O)cc3)cc2/C=N\N=c2/[nH]c(-c3ccc([N+](=O)[O-])cc3)cs2)cc1 | cell growth or viability | MTT | 48 h | 57.6
Cc1c(OCC(F)(F)F)ccnc1COc1ccc(NC(=O)Nc2ccc(Cl)cc2)cc1 | cell growth or viability | MTT | 72 h | 2.39
C/C=C/C(=O)Nc1cc(Nc2nc(Nc3cnn(C)c3)c3sccc3n2)c(OC)cc1N(C)CCN(C)C | cell growth or viability | MTT | – | 25.9
CC1=C(O)C(=O)C=C2C1=CC=C1[C@@]2(C)CC[C@@]2(C)[C@@H]3C[C@](C)(C(=O)OCCO)CC[C@]3(C)CC[C@]12C | cell growth or viability | MTT | 48 h | 3.19
COc1ccccc1C#CCNCC(O)COc1cccc2[nH]c3ccccc3c12 (centres unmarked) | cell growth or viability | CCK-8 | 72 h | > 100
CCN(CC)CCCn1cccc1/C=N/NC(=O)Nc1cc2c(Nc3ccc(F)c(Cl)c3)ncnc2cc1OC | cell growth or viability | MTT | 72 h | 2.38
O=C([O-])c1ccc(-n2nc(-c3ccccc3O)nc2-c2ccccc2[O-])cc1.O=C([O-])c1ccc(-n2nc(-c3ccccc3O)nc2-c2ccccc2[O-])cc1.[Ti+4] | cell growth or viability | MTT | 72 h | 20
CS(=O)(=O)c1ccc(-n2cc(/C=N/N=c3\[nH]c(-c4ccc([N+](=O)[O-])cc4)cs3)c(-c3ccc(Br)cc3)n2)cc1 | cell growth or viability | MTT | 48 h | 68.7
COc1ccccc1CNCC(O)COc1cccc2[nH]c3ccccc3c12 (centres unmarked) | cell growth or viability | CCK-8 | 72 h | 13.9
CC1=C(O)C(=O)C=C2C1=CC=C1[C@@]2(C)CC[C@@]2(C)[C@@H]3C[C@](C)(C(=O)OCCCCCCO)CC[C@]3(C)CC[C@]12C | cell growth or viability | MTT | 48 h | > 100
COc1cc(/C=C/C(=O)C(=Cc2cccc(OC)c2OC)C(=O)/C=C/c2ccc(O)c(OC)c2)ccc1O | colony formation | – | 9 days | ~0.4
CCn1c(-c2nnc(NC(=O)c3cc4c([nH]c5ccccc54)c(-c4ccc(OC)cc4)n3)s2)cc2ccccc21 | cell growth or viability | MTT | 72 h | 14.2
COc1cccc2c1C(=O)c1c(O)c3c(c(O)c1C2=O)C[C@@](O)(C(=O)CO)C[C@@H]3O[C@H]1C[C@H](N)[C@H](O)[C@H](C)O1 | cell growth or viability | MTT | 48 h | 5.06
COc1nc(OCc2cccc(-c3ccccc3)c2C)ccc1CNCCNC(C)=O | cell growth or viability | MTT | – | 4.6
COc1ccccc1OCCNCC(O)COc1cccc2[nH]c3ccccc3c12 (centres unmarked) | cell growth or viability | CCK-8 | 72 h | 22.9
O=C(CN1C(=O)/C(=C/c2ccco2)SC1=S)Nc1ccccc1 | cell growth or viability | MTT | – | 14.9
Cc1c(NC(=O)c2ccc(C(C)(C)C)cc2)cccc1-c1cn(C)c(=O)c(Nc2ccc(C(=O)N3CCOCC3)cc2)n1 | cell growth or viability | – | – | > 10
Oc1ccc(-c2csc(Nc3ccc4c(O)ncnc4c3)n2)cc1 | cell growth or viability | MTT | – | 31.2
C=CC(=O)Nc1cc(Nc2nc(N3CCc4sccc4C3)c3sccc3n2)c(OC)cc1N1CCN(C)CC1 | cell growth or viability | MTT | – | 1.96
COc1cc(Nc2nccc(-c3cnn4nc(OC)ccc34)n2)cc(C(F)(F)F)c1 | cell growth or viability | ATP luminescence | – | 0.47
COCCCOc1ccnc(COc2ccc(NC(=O)Nc3ccc(Cl)cc3)cc2)c1C | cell growth or viability | MTT | 72 h | 10.2

SMILES | read-out | method | time | IC50 [µM]
O=C(N/N=C/CN1CCCCC1)Nc1cc2c(Nc3ccc(F)c(Cl)c3)ncnc2cc1O[C@H]1CCOC1 | cell growth or viability | MTT | 72 h | 4.2
NNc1nc(NCc2ccccc2)nc(Nc2ccc(Br)cc2)n1 | cell growth or viability | SRB | 72 h | > 30
CCCCNC(=O)NNC(=O)c1ccc(Nc2nccc(-c3ccccn3)n2)cc1 | cell growth or viability | MTT | 24 h | > 40
C=CC(=O)Nc1cc(Nc2nc(Nc3cnn(C)c3)c3sccc3n2)c(OC)cc1N(C)CCN(C)C | cell growth or viability | MTT | – | > 50
Nc1ccc(Cl)c[n+]1[Pt-2]([Cl])([Cl])[n+]1cc(Cl)ccc1N | cell growth or viability | MTT | 24 h | 8.6
COC(=O)/C=C/C=C/c1ccc2c(c1)OCO2 | cell growth or viability | SRB | – | 162
O=C(NC(=S)NCc1ccccc1)c1ccc2ccccc2c1 | cell growth or viability | – | 48 h | 5.53
Cc1ccc(C)n1-c1ccc(-c2nnc(-c3c(Cl)cccc3Cl)[nH]2)cc1 | cell growth or viability | MTT | 72 h | 231
O=C1Nc2ccc(Cl)cc2/C1=N/NC(=O)c1cc2ccccc2[nH]1 | cell growth or viability | – | – | 19.7
COc1cccc2c1C(=O)c1c(O)c3c(c(O)c1C2=O)C[C@@](O)(C(=O)CO)C[C@@H]3O[C@H]1C[C@H](N)[C@H](O)[C@H](C)O1 | cell growth or viability | – | 48 h | 0.56
O=C(N/N=C/CN1CCCC1)Nc1cc2c(Nc3ccc(F)c(Cl)c3)ncnc2cc1O[C@H]1CCOC1 | cell growth or viability | MTT | 72 h | 6.48
COCCCOc1ccnc(COc2ccc(NC(=O)Nc3ccc(F)cc3)cc2)c1C | cell growth or viability | MTT | 72 h | 5.74
CN1C(=O)/C(=N\NC(=O)c2cc3ccccc3[nH]2)c2ccccc21 | cell growth or viability | – | – | 4.04
O=C(/N=c1\scc(-c2ccccc2)n1C1CCCCC1)c1ccc2ccccc2c1 | cell growth or viability | – | 48 h | 16.4
O=c1[nH]cc(F)c(=O)[nH]1 | cell growth or viability | MTT | 48 h | 37.2
C=CC(=O)Nc1cc(Nc2nccc(-c3cn(C)c4ccccc34)n2)c(OC)cc1N(C)CCN(C)C | cell growth or viability | MTT | – | 0.379
COc1cc2ncnc(Nc3ccc(F)c(Cl)c3)c2cc1NC(=O)N/N=C/CN1CCCCC1 | cell growth or viability | MTT | 72 h | 5.63
CC(C)(C)NC(=O)NNC(=O)c1ccc(Nc2nccc(-c3ccc(Cl)cc3)n2)cc1 | cell growth or viability | MTT | – | 19.5
COc1cc2ncnc(Nc3ccc(F)c(Cl)c3)c2cc1NC(=O)N/N=C/c1cccn1CCN1CCCCC1 | cell growth or viability | MTT | 72 h | 2.31
COc1cc(N(C)CCN(C)C)c(NC(=O)/C=C/C(C)C)cc1Nc1nc(N2CCc3sccc3C2)c2sccc2n1 | cell growth or viability | MTT | – | > 50
